# pEC50, pIC50: −log10 of the molar value. Active and inactive are the calls of the source. The rule behind the calls is not given here.
# Key:
# CYP19 (aromatase) = target: T1, CYP19 (aromatase) (Homo sapiens, UniProt P11511); assay: Inhibition of human CYP19 at 10 uM preincubated for 10 mins with NADPH followed by protein addition measured after 90 mins by fluorometric analysis
# T1 sequence (P11511 whole entry): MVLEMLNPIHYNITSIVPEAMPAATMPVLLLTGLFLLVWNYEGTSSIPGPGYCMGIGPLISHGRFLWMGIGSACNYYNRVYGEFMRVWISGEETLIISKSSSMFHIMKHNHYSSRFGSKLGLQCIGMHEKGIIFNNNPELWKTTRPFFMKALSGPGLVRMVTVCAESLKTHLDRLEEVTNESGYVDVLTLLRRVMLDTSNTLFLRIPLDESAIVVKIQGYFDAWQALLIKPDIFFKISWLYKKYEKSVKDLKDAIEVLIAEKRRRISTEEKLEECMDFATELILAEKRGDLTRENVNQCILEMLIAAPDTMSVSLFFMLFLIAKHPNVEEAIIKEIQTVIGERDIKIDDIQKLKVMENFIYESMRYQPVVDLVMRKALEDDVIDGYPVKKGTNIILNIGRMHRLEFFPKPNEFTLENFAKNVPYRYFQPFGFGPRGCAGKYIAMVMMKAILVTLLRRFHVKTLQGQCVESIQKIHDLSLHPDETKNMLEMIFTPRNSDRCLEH
# [1] = Half life in rat liver microsomes after 30 mins by LC/MS/MS analysis; type: ADME
# [2] = Clearance in continuous angiotensin-2 infusion Sprague-Dawley rat model at 3 mg/kg, po and 1 mg/kg, iv; type: ADME, organism-based; conditions: in vivo
# [3] = Oral bioavailability in continuous angiotensin 2 infusion Sprague-Dawley rat model at 3 mg/kg; type: ADME, organism-based; conditions: in vivo
# Outline: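 Male Sprague Dawley rats, 200–300 g. IV: 0.3 mg/1 mL/kg (free base) slow injection via jugular vein, n=2. Oral gavage at 1 mg/5 mL/kg or 3 mg/5 mL/kg in solution, n=3. Jugular catheter blood at 5 min (iv only), 0.25–8 h into EDTA; plasma after protein precipitation with acetonitrile containing internal standard, HPLC-MS; noncompartmental parameters.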
# [4] = Inhibition of CYP11B2 in cynomolgus monkey adrenal homogenates assessed as inhibition of aldosterone secretion; type: tissue-based, Macaca fascicularis
# Outline: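 Cynomolgus monkey adrenal homogenates, with 11-DOC as substrate; aldosterone secretion inhibition determined as IC50.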
# Plasma [5] = assay: Drug uptake in plasma of po dosed chair-trained chronically cannulated cynomolgus monkey model compound administered followed by ACTH challenge for 3 hrs measured up to 8 hrs post challenge by LC/MS/MS analysis; type: ADME, organism-based, Macaca fascicularis; conditions: in vivo
# Outline: (§1)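 Conscious chair-trained, chronically cannulated male cynomolgus monkeys; vascular access port via Huber needle. Baseline blood (heparin) before dosing; methylcellulose suspension po at 0.03, 0.1, 0.3 or 3 mg/kg (n=3/dose) or vehicle (n=6, same animals). ACTH(1–24) 3000 ng/kg iv 3 h post-dose; sampling 0.125–1 h post-ACTH, up to 8 h, and 23.5 and 24 h. Aldosterone and cortisol by RIA; drug by LC/MS/MS (LLOQ 0.26 nmol/L, lower values set to zero).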
# Plasma [6] = assay: Drug uptake in plasma of chair-trained chronically cannulated cynomolgus monkey model at 0.03 to 3 mg/kg, po compound administered followed by ACTH challenge for 3 hrs measured at 24 hrs by LC/MS/MS analysis; type: ADME, organism-based, Macaca fascicularis; conditions: in vivo; outline: as §1
# Cynomolgus monkey [7] = assay: Decrease in ACTH-stimulated plasma aldosterone level in po dosed chair-trained chronically cannulated cynomolgus monkey model compound administered followed by ACTH challenge for 3 hrs measured after 24 hrs by LC/MS/MS analysis; type: functional, organism-based; conditions: Macaca fascicularis; outline: as §1
# Cynomolgus monkey [8] = assay: Decrease in plasma cortisol level in chair-trained chronically cannulated cynomolgus monkey model measured after 24 hrs […]; type: functional, organism-based; conditions: Macaca fascicularis; outline: as §1
# Cynomolgus monkey [9] = assay: Decrease in ACTH-stimulated plasma cortisol level of chair-trained chronically cannulated cynomolgus monkey model at 0.03 to 3 mg/kg, po compound administered followed by ACTH challenge for 24 hrs by LC/MS/MS analysis; type: functional, organism-based; conditions: Macaca fascicularis; outline: as §1
# [10] = Tmax in healthy human at 30 mg/kg, po bid; type: ADME, organism-based; conditions: in vivo
# Outline: (§2)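 Double-blind, randomized, placebo-controlled study in healthy male and female volunteers aged 18-63 on a restricted sodium/potassium diet. Oral bid doses of 30, 60, 100 or 200 mg, drug:placebo 5:2. N per dose 10–17. AUCtau, Cmax and median Tmax reported; dose-normalized values are AUCtau/dose and Cmax/dose.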
# [11] = Tmax in healthy human at 100 mg/kg, po bid; type: ADME, organism-based; conditions: in vivo; outline: as §2
# [12] = Tmax in healthy human at 200 mg/kg, po bid; type: ADME, organism-based; conditions: in vivo; outline: as §2
# [13] = Cmax in healthy human at 30 mg/kg, po bid; type: ADME, organism-based; design: dose 30 mg/kg, route oral; conditions: in vivo; outline: as §2
# [14] = Cmax in healthy human at 60 mg/kg, po bid; type: ADME, organism-based; design: dose 60 mg/kg, route oral; conditions: in vivo; outline: as §2
# [15] = Cmax in healthy human at 100 mg/kg, po bid; type: ADME, organism-based; design: dose 100 mg/kg, route oral; conditions: in vivo; outline: as §2
# [16] = Cmax in healthy human at 200 mg/kg, po bid; type: ADME, organism-based; design: dose 200 mg/kg, route oral; conditions: in vivo; outline: as §2
# Homo sapiens [17] = assay: Dose normalized AUCtau in healthy human at 30 mg/kg, po bid; type: ADME, organism-based; conditions: in vivo; outline: as §2
# Homo sapiens [18] = assay: Dose normalized AUCtau in healthy human at 100 mg/kg, po bid; type: ADME, organism-based; conditions: in vivo; outline: as §2
# Homo sapiens [19] = assay: Dose normalized AUCtau in healthy human at 200 mg/kg, po bid; type: ADME, organism-based; conditions: in vivo; outline: as §2
# Homo sapiens [20] = assay: Dose normalized Cmax in healthy human at 30 mg/kg, po bid; type: ADME, organism-based; conditions: in vivo; outline: as §2
# Homo sapiens [21] = assay: Dose normalized Cmax in healthy human at 100 mg/kg, po bid; type: ADME, organism-based; conditions: in vivo; outline: as §2
# Homo sapiens [22] = assay: Decrease in plasma aldosterone level in po dosed human administered as bid measured over 24 hrs; type: functional, organism-based
# Outline: (§3)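 Healthy male and female volunteers, 18-63 years, restricted sodium/potassium diet; double-blind randomized placebo-controlled, oral 30, 60, 100 or 200 mg bid (drug:placebo 5:2).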
# Homo sapiens [23] = assay: Decrease in urinary aldosterone excretion in human at 200 mg/kg, po bid measured over 24 hrs; type: functional, Urine; conditions: in the assay text read “200 mg” for “200 mg/kg”; outline: as §3
# Homo sapiens [24] = assay: Toxicity in human assessed as decrease in urinary cortisol level at 30 to 200 mg/kg, po bid measured over 24 hrs; type: organism-based, Urine; conditions: in vivo, in the assay text read “30 to 200 mg” for “30 to 200 mg/kg”; outline: as §3
# Homo sapiens [25] = assay: Toxicity in human assessed as increase in urinary 11-deoxycortisol level at 30 to 200 mg/kg, po bid measured over 24 hrs; type: organism-based, Urine; conditions: in vivo, in the assay text read “30 to 200 mg” for “30 to 200 mg/kg”; outline: as §3
# Cynomolgus monkey [26] = assay: Decrease in ACTH-stimulated plasma aldosterone level in chair-trained chronically cannulated cynomolgus monkey model at 3 mg/kg, po compound administered followed by ACTH challenge for 3 hrs measured by radioimmunoassay; design: scale not given: the % may be the effect or the level left
compound,measurement,setting,value
CCS(=O)(=O)NCc1cncc(-c2c(C#N)c3ccc(Cl)cc3n2C)c1,"inhibition at 1.5 h, 10 µM",CYP19 (aromatase),82%
same,half-life,[1],28 min
same,clearance,[2],18 mL/min/kg
same,bioavailability,[3],84%
same,pIC50,[4],8.00
same,Drug uptake,Plasma [5],Dose-dependent effect
same,Drug uptake,Plasma [6],Active
same,Activity,Cynomolgus monkey [7],Dose-dependent effect
same,pEC50,Cynomolgus monkey [7],8.07
same,ED50,Cynomolgus monkey [7]; po,0.061 mg/kg
same,Activity,Cynomolgus monkey [8],inactive
same,Activity,Cynomolgus monkey [9],inactive
same,Tmax,[10],4 h
same,Tmax,[11],4 h
same,Tmax,[12],4 h
same,Cmax,[13],117 ng/mL
same,Cmax,[14],173 ng/mL
same,Cmax,[15],173 ng/mL
same,Cmax,[16],306 ng/mL
same,AUC/dose,Homo sapiens [17],25.6 ng·h/mL/mg
same,AUC/dose,Homo sapiens [18],12.7 ng·h/mL/mg
same,AUC/dose,Homo sapiens [19],10.9 ng·h/mL/mg
same,Cmax/dose,Homo sapiens [20],3.9 ng/mL
same,Cmax/dose,Homo sapiens [21],1.7 ng/mL
same,Activity,Homo sapiens [22],Dose-dependent effect
same,%max,Homo sapiens [23],70%
same,Activity,Homo sapiens [24],Non-toxic
same,Activity,Homo sapiens [25],Non-toxic
same,Activity,Cynomolgus monkey [26],95%

# — ChEMBL document CHEMBL3745671, “Discovery of N-[5-(6-Chloro-3-cyano-1-methyl-1H-indol-2-yl)-pyridin-3-ylmethyl]-ethanesulfonamide, a Cortisol-Sparing CYP11B2 Inhibitor that Lowers Aldosterone in Human Subjects” (J Med Chem, 2015)
